Measured values reported in ChEMBL document CHEMBL5653631, “A Potent and Selective ULK1 Inhibitor Suppresses Autophagy and Sensitizes Cancer Cells to Nutrient Stress” (iScience, 2018).
Blank lines part the entries; values can stand above or below the compound they belong to.

Experiments:
[1] = target: T1, Serine/threonine-protein kinase A-Raf (Homo sapiens) (UniProt P10398); assay: Inhibition of human recombinant ARAF at 500 nM in presence of ATP by radiometric assay relative to control
T1 sequence (whole entry): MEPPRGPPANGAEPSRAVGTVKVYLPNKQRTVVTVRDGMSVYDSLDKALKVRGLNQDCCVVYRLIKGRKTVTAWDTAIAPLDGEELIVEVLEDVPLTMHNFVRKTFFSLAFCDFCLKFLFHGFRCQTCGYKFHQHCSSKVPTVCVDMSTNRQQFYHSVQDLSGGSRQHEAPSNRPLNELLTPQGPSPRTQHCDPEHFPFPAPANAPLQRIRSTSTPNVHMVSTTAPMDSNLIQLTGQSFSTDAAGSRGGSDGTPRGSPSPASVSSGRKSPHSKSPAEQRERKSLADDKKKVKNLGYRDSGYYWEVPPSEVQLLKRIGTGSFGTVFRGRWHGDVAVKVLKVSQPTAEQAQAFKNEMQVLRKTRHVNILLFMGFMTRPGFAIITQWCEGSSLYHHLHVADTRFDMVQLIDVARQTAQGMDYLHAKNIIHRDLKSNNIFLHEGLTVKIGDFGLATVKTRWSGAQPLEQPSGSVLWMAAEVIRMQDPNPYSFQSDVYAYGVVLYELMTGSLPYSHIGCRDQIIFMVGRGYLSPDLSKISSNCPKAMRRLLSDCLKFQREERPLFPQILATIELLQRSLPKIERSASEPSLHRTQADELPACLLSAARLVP
Outline: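 Panel of 327 recombinant human kinases, each assayed in vitro by radiometric activity assay in duplicate at a single inhibitor concentration per compound, chosen with reference to its ULK1 inhibition. Activity remaining was expressed as percent of vehicle control, and percent inhibition was calculated as 100 minus percent activity remaining.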

[2] = target: Ephrin type-A receptor 2 (Homo sapiens) (UniProt P29317); assay: Inhibition of human recombinant EphA2 at 500 nM related to control ULK1
[3] = target: Tyrosine-protein kinase JAK2 (Homo sapiens) (UniProt O60674); assay: Inhibition of human recombinant JAK2 at 40 nM in presence of ATP by radiometric assay relative to control
[4] = target: Serine/threonine-protein kinase SBK1 (Homo sapiens) (UniProt Q52WX2); assay: Inhibition of human recombinant SBK1 at 40 nM in presence of ATP by radiometric assay relative to control
[5] = target: Cyclin-dependent kinase 6 (Homo sapiens) (UniProt Q00534); assay: Inhibition of human recombinant CDK6 at 40 nM related to control ULK1
[6] = target: T2, Serine/threonine-protein kinase TAO1 (Homo sapiens) (UniProt Q7L7X3); assay: Inhibition of human recombinant TAO1 at 40 nM related to control ULK1
T2 sequence (whole entry): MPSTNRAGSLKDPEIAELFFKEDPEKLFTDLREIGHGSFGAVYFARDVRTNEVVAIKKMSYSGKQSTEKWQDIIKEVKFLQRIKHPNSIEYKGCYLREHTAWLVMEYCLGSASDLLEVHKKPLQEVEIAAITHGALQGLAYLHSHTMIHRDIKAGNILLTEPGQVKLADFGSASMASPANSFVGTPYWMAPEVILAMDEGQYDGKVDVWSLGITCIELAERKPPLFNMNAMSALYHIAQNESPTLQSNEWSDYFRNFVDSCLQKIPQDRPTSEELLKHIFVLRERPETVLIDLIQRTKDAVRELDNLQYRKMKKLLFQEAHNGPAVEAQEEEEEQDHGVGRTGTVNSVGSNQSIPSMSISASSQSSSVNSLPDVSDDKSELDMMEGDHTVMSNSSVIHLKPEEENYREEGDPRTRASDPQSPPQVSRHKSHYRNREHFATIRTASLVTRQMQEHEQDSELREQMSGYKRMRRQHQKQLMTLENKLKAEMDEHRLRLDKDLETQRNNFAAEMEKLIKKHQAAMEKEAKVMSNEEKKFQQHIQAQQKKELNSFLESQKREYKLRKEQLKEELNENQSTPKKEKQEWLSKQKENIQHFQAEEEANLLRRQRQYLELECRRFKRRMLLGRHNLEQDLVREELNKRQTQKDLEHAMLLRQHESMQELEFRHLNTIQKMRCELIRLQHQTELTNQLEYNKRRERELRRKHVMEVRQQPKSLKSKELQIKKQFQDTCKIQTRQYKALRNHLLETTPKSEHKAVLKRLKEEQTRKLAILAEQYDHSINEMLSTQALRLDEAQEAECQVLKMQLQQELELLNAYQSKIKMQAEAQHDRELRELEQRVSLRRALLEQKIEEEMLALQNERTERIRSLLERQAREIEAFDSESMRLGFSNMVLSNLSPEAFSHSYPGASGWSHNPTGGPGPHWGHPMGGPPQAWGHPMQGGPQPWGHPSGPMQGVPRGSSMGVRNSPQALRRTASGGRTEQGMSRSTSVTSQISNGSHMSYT

[7] = target: Mitogen-activated protein kinase kinase kinase 9 (Homo sapiens) (UniProt P80192); assay: Inhibition of human recombinant MLK1 at 15 nM in presence of ATP by radiometric assay relative to control
[8] = target: Serine/threonine-protein kinase PAK 2 (Homo sapiens) (UniProt Q13177); assay: Inhibition of human recombinant PAK2 at 15 nM in presence of ATP by radiometric assay relative to control
[9] = target: T3, Serine/threonine-protein kinase Sgk2 (Homo sapiens) (UniProt Q9HBY8); assay: Inhibition of human recombinant SGK2 at 15 nM related to control ULK1
T3 sequence (whole entry): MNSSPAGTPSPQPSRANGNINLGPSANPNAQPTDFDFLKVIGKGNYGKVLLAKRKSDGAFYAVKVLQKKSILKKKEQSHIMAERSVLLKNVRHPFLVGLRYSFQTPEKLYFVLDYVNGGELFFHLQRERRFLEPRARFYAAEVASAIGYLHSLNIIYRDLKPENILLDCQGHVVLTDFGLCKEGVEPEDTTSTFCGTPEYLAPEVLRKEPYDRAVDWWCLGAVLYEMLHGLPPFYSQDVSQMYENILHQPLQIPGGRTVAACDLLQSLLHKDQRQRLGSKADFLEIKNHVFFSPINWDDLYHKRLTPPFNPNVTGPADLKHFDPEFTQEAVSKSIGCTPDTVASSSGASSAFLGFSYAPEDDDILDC

[10] = target: Protein kinase C iota type (Homo sapiens) (UniProt P41743); assay: Inhibition of human recombinant PKCi at 15 nM in presence of ATP by radiometric assay relative to control
Chain of Protein kinase C iota type (Homo sapiens) (P41743 whole entry, looked up): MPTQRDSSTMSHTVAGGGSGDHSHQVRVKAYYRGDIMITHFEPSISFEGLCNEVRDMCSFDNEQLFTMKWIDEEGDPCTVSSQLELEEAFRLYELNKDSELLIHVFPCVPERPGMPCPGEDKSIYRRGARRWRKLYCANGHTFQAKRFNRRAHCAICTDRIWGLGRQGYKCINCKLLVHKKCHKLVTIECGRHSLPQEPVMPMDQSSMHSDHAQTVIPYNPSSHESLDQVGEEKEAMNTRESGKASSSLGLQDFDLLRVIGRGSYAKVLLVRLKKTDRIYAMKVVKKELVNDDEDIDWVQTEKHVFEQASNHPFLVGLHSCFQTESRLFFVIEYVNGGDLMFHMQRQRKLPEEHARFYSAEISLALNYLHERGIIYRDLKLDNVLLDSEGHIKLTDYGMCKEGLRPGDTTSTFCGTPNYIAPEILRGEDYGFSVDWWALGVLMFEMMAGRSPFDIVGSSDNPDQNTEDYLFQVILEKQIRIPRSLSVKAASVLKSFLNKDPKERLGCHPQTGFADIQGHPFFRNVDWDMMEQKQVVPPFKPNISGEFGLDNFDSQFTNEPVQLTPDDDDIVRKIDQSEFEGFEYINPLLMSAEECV

Chain of Serine/threonine-protein kinase PAK 2 (Homo sapiens) (Q13177 whole entry): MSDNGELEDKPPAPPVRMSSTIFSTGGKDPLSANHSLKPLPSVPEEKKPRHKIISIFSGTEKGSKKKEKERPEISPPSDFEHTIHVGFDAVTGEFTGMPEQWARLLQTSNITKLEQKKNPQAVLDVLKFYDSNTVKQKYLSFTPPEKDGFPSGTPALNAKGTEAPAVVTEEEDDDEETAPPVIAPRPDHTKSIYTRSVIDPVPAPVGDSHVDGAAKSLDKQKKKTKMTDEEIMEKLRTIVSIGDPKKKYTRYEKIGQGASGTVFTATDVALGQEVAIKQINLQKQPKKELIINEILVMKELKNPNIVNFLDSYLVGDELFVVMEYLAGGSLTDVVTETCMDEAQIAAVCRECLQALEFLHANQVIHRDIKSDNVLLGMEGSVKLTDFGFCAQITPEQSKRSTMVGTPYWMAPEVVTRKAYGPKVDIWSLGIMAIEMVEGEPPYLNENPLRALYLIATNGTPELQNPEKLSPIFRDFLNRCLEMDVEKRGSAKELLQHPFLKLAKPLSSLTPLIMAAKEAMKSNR
Chain of Tyrosine-protein kinase JAK2 (Homo sapiens) (O60674 whole entry): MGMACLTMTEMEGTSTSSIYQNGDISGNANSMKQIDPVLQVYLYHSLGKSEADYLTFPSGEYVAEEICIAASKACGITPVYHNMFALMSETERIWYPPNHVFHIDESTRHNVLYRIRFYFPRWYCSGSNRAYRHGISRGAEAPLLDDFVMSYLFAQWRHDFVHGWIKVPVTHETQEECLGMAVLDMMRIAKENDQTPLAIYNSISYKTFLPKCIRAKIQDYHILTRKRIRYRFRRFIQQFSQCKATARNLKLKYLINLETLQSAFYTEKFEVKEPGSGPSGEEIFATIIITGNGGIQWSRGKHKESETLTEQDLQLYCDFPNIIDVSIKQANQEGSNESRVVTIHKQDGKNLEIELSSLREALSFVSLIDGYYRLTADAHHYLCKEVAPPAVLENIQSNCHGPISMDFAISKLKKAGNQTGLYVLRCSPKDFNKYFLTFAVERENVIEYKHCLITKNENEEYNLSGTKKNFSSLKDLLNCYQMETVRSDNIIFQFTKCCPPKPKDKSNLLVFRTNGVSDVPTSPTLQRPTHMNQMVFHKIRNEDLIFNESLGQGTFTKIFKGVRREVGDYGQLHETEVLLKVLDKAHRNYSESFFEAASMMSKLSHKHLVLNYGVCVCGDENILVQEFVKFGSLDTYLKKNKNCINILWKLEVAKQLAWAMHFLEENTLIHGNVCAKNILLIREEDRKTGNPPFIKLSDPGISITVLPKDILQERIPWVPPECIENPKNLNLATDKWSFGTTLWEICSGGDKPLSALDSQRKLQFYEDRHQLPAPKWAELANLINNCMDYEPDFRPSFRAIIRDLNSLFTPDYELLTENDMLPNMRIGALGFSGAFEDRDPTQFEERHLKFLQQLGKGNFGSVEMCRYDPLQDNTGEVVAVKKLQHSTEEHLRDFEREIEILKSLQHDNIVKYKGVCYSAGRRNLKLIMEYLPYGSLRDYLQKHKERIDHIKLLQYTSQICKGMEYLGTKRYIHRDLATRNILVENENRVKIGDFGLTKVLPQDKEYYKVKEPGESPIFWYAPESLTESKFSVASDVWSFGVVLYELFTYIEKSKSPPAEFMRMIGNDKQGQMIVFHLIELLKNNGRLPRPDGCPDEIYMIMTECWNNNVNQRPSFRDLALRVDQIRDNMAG
Chain of Serine/threonine-protein kinase SBK1 (Homo sapiens) (Q52WX2 whole entry): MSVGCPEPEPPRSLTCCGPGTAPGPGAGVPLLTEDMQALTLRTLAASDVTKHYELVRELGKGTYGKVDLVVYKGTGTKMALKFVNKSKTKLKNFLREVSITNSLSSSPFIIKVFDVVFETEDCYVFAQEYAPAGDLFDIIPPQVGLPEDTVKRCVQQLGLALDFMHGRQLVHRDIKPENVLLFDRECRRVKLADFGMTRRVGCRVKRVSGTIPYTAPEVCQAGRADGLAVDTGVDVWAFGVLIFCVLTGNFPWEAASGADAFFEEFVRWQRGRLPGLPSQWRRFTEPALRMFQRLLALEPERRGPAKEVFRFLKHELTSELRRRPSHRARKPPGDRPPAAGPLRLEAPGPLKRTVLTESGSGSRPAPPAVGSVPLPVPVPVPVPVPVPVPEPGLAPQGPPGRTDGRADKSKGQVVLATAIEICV
Chain of Ephrin type-A receptor 2 (Homo sapiens) (P29317 whole entry): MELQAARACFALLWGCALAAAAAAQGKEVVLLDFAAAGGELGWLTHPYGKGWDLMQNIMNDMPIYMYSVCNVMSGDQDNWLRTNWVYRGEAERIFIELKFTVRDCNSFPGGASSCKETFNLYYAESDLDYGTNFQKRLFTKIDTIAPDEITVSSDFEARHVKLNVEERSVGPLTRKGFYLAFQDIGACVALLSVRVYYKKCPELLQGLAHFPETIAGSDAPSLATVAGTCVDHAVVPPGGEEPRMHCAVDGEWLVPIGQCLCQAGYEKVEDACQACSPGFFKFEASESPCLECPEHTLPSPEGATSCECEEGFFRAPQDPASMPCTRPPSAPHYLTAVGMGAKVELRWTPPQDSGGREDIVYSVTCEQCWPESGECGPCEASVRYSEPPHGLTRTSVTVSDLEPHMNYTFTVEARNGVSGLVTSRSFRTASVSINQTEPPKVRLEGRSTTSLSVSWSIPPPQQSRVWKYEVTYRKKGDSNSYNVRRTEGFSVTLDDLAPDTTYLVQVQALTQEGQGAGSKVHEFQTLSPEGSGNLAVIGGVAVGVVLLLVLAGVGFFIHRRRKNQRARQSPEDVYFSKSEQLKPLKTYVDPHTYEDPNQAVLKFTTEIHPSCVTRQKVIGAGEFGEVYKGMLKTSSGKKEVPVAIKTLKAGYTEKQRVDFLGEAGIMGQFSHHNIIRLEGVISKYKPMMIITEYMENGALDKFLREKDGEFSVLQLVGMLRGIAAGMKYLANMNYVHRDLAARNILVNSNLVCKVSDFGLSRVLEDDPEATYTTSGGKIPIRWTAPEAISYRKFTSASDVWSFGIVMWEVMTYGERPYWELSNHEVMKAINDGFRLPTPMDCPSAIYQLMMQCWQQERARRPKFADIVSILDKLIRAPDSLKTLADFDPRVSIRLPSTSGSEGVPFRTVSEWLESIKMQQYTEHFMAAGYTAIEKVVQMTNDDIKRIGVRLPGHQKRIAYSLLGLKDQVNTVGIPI
Chain of Mitogen-activated protein kinase kinase kinase 9 (Homo sapiens) (P80192 whole entry, looked up): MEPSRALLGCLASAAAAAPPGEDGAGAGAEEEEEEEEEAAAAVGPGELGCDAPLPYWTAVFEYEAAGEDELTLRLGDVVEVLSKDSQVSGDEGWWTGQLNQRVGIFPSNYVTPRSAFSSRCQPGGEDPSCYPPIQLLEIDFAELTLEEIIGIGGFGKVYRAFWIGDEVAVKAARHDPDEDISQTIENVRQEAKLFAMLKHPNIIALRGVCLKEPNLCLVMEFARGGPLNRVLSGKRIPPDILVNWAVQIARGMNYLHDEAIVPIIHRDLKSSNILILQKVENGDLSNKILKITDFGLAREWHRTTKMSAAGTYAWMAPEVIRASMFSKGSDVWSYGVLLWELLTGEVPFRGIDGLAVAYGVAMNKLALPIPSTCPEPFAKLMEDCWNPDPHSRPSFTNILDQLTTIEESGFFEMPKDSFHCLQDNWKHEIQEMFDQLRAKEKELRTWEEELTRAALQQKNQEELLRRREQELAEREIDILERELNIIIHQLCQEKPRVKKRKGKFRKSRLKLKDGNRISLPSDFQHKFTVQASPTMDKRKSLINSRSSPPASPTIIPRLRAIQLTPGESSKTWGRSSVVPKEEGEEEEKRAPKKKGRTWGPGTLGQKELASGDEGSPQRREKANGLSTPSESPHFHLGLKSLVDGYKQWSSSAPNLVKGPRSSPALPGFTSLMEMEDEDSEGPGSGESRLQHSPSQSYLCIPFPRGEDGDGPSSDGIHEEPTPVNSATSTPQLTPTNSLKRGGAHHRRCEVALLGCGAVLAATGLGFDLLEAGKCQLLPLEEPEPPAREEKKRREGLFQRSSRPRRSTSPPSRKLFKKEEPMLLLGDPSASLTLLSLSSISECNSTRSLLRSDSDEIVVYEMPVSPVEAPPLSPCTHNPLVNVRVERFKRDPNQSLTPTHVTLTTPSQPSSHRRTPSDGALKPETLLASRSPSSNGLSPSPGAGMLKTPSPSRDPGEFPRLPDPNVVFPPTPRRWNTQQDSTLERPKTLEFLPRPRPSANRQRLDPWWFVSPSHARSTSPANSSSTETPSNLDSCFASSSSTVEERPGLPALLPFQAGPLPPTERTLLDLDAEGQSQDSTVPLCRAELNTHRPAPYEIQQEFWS

- inhibition [1]: 0%
- fold change (FC) [2]: 0.03
Compound: CNC(=O)c1ccccc1Oc1nc(Nc2cc(OC)c(OC)c(OC)c2)ncc1Br

- inhibition [3]: 0%
- inhibition [4]: 0%
- fold change (FC) [5]: 0.04
- fold change (FC) [6]: 0
Compound: O=C(N[C@@H](C1CC1)C(F)(F)F)c1cc(-c2cnn3cc(-c4ccc(F)cc4)cnc23)cs1

- inhibition [7]: 0%
- inhibition [8]: 0%
- fold change (FC) [9]: 0
- inhibition [10]: 4%
Compound: CC(C)[C@H](NC(=O)c1cc(-c2cnn3cc(-c4ccc(OCCN5CCCCC5)cc4)cnc23)cs1)C(F)(F)F
